Results: paper PMC4832308 (Cancer, 2015)
Converted amounts (≈) assume the structure as drawn. “And” between values parts separate entries of the source, which are not always exact repeats. Identical values can stand only once. Like-named read-outs stand apart in the source and are kept apart here.

Experiments:
p4EBP1 [1] = test: immuno‐histochemical staining of tumor biopsies; type: in vivo, human; settings: HCC sample after treatment initiation
Outline: (§1)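 Optional pretreatment and on-treatment (days 15–22) tumor biopsies from 2 patients in the 30-mg/d cohort (HCC and salivary gland tumor). Paraffin-embedded sections were immunostained per antibody (pS6RP, p4EBP1, pAKT, Ki-67) or TUNEL-labelled, then scored by quantitative image analysis.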

pAKT [2] = test: blood biomarker analysis by flow cytometry and PK/PD modeling; type: in vivo, human; settings: for EC50: Homo sapiens, read-out: EC50 for pAKT inhibition
[3] = test system: solid tumor lines, including breast, glioma, hepatocellular carcinoma (HCC), and non–small cell lung cancer; settings: cited from earlier work
pS6RP = test: blood biomarker analysis by flow cytometry and PK/PD modeling; type: in vivo, human; settings: for EC50: Homo sapiens, read-out: EC50 for pS6RP inhibition
Outline: (§2)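 Sodium-heparin patient whole blood, taken predose and 1.5–5 h postdose: 1 h at 37°C, 15-min anti-IgD plus LPS stimulation, lyse/fix, methanol overnight at −80°C, then CD3/CD14/CD20 and phospho-staining and flow cytometry. Bead-calibrated MFI reported as ERF. Baseline-relative change vs plasma drug (chiral LC-MS) was fitted by a direct inhibitory NONMEM model for EC50: p4EBP1 in T cells, pS6RP in B cells and monocytes.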

[4] = test system: U87 glioblastoma multiforme; settings: cited from earlier work
pAKT [5] = test: immuno‐histochemical staining of tumor biopsies; type: in vivo, human; settings: pre‐ vs on‐treatment (days 15‐22), HCC and salivary gland tumor, 30‐mg/d cohort
Outline: as §1

[6] = test system: patients with advanced solid tumors or multiple myeloma; test: phase 1 dose escalation: preliminary efficacy; type: in vivo, human
Outline: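 Single dose on day −1, then oral daily dosing after a ≥6-h fast in 28-day cycles until progression. Tumors were imaged by CT or MRI. Response was scored by RECIST 1.1, international uniform criteria for myeloma, or revised high-grade glioma criteria. Evaluable patients were eligible, completed ≥1 cycle, and had baseline plus ≥1 postbaseline assessment. Disease control rate was given with a 90% confidence interval.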

TUNEL‐positive cells = test: TUNEL staining of tumor biopsies; type: in vivo, human; settings: HCC and salivary gland tumor samples after treatment
Outline: as §1

Ki67 = test: immuno‐histochemical staining of tumor biopsies; type: in vivo, human; settings: pre‐ vs on‐treatment (days 15‐22), HCC and salivary gland tumor, 30‐mg/d cohort
Outline: as §1

[7] = plasma pharmacokinetics in patients; type: in vivo, human
PC3 prostate cancer = settings: cited from earlier work
[8] = test system: non‐Hodgkin lymphoma cell lines; settings: cited from earlier work
p4EBP1 [9] = test: blood biomarker analysis by flow cytometry and PK/PD modeling; type: in vivo, human
Outline: as §2

[10] = 30‐, 45‐, and 60‐mg dose levels, 3 hours on treatment

Question: Which “p4EBP1 in tumor biopsy” value (p4EBP1 [1]) does the source give for CO[C@H]1CC[C@H](N2C(=O)CNc3ncc(-c4ccc(C(C)(C)O)nc4)nc32)CC1 [CC‐223] here?
Answer: inhibition

Question: What about the “pAKT inhibition in blood cells” value (pAKT [2]; [10]) of the same molecule?
Answer: > 48%

Question: And the EC50 (pAKT [2]; B-cell)?
Answer: 0.0504 µg/mL (≈ 0.127 µM)

Question: What about the EC50 (pAKT [2]; Monocyte) of the same molecule?
Answer: 0.085 µg/mL (≈ 0.214 µM)

Question: And the “activity against solid tumor lines” value [3]?
Answer: active

Question: And the “pS6RP inhibition in blood cells” value (pS6RP; [10])?
Answer: > 70%

Question: What about the EC50 (pS6RP; B-cell) of the same molecule?
Answer: 0.0203 µg/mL (≈ 0.0511 µM)

Question: What about the EC50 (pS6RP; Monocyte) of the same molecule?
Answer: 0.174 µg/mL (≈ 0.438 µM)

Question: And the “single‐agent activity in xenograft model” value [4]?
Answer: single‐agent activity

Question: And the “pAKT staining in tumor biopsies” value (pAKT [5])?
Answer: Significant inhibition

Question: And the complete response ([6]; 20 patients evaluable for efficacy)?
Answer: No patient had a complete response

Question: And the “patients with stable disease” value ([6]; across ≥15 mg/d cohorts)?
Answer: 8 patients

Question: What about the “patients with progressive disease” value ([6]; best response) of the same molecule?
Answer: 12 patients

Question: What about the “duration of partial response / disease control” value ([6]; breast cancer patient with PR, 30‐mg/d cohort) of the same molecule?
Answer: 220 days

Question: What about the disease control duration ([6]; breast cancer patient with SD) of the same molecule?
Answer: 168 days

Question: And the partial response rate ([6]; breast cancer patient, 30‐mg/d cohort)?
Answer: 3.6%

Question: What about the “patients with reduction in target lesions” value ([6]; in addition to the PR) of the same molecule?
Answer: 5 patients

Question: What about the “patients with SD >100 days” value ([6]; in vivo) of the same molecule?
Answer: 5 patients

Question: What about the “patients with disease control durations of >100 days” value ([6]; in vivo) of the same molecule?
Answer: Six

Question: What about the “best overall response rate per investigator” value ([6]; safety population) of the same molecule?
Answer: 3.6%

Question: And the disease control rate ([6]; safety population)?
Answer: 32% and 32.1%

Question: And the stable disease rate ([6]; safety population)?
Answer: 29%

Question: What about the “TUNEL‐positive cells in tumor biopsies” value (TUNEL‐positive cells) of the same molecule?
Answer: increase

Question: What about the “Ki67 staining in tumor biopsies” value (Ki67) of the same molecule?
Answer: Significant inhibition

Question: What about the “dose dependence of Cmax and AUC from time 0 to infinity” value ([7]; 30‐ to 60‐mg dose range, single or multiple doses) of the same molecule?
Answer: dose‐proportional

Question: What about the half-life ([7]; human, plasma, oral) of the same molecule?
Answer: 4.86 to 5.64 h

Question: What about the “ratio of AUC0‐24 between day 15 and day 1” value ([7]; multiple dosing) of the same molecule?
Answer: ≤ 22%

Question: And the “single‐agent activity in xenograft model” value (PC3 prostate cancer)?
Answer: single‐agent activity

Question: What about the “activity against non‐Hodgkin lymphoma cell lines” value [8] of the same molecule?
Answer: active

Question: And the “p4EBP1 inhibition in blood cells” value (p4EBP1 [9]; [10])?
Answer: > 40%

Question: And the EC50 (p4EBP1 [9]; Homo sapiens, T-cell, read-out: EC50 for p4EBP1 inhibition)?
Answer: 0.113 µg/mL (≈ 0.284 µM)
